Data as given in ChEMBL document CHEMBL1129793, “Quantitative structure-activity relationships for the in vitro antimycobacterial activity of pyrazinoic acid esters” (J Med Chem, 1996).

Key:
[1] = T1/2 in equine serum; assay type: ADME, organism-based, Equus caballus; settings: horse
How it was run: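 Ester from a 1 mg/mL stock was mixed with 5% aqueous equine serum in 0.01 M KH2PO4, pH 7.2. Remaining ester was measured by isocratic reverse-phase HPLC (80% acetonitrile/20% 0.1 M sodium acetate, pH 5.0), with UV detection at 265 nm against a standard curve. Half-life is the time to 50% conversion to the acid.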

[2] = Partition coefficient (logP); assay type: physicochemical; settings: octanol/water
Mycobacterium avium [3] = test: In vitro activity against Mycobacterium avium (MAC-101).; assay type: functional
How it was run: (§1)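 Broth macrodilution MIC. Cultures were grown in modified Middlebrook 7H10 broth (agar and malachite green omitted) with 10% OADC and 0.05% Tween 80, shaken at 37 °C for 3 days, then diluted in 7H10 broth to 1 Klett unit/mL. Test agents were dissolved in water or DMSO and filter-sterilised, then serially diluted 2-fold in 7H10 broth at pH 5.8. Tubes were shaken at 37 °C for 7–10 days, with a drug-free control. MIC was the lowest concentration with no visible turbidity, expressed in mmol/L.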

[4] = tested on: Mycobacterium tuberculosis; test: In vitro activity against Mycobacterium tuberculosis (ATCC 27294); assay type: functional; how it was run: as §1
[5] = tested on: Mycobacterium tuberculosis; test: In vitro activity against Mycobacterium tuberculosis (ATCC 35801); assay type: functional; how it was run: as §1
[6] = tested on: Mycobacterium tuberculosis; test: In vitro activity against Mycobacterium tuberculosis (ATCC 35828); assay type: functional; how it was run: as §1
Mycobacterium avium [7] = test: In vitro activity against Mycobacterium avium (ATCC 49601).; assay type: functional; how it was run: as §1
Mycobacterium kansasii = test: in vitro activity against Mycobacterium kansasii (SWK).; assay type: functional
How it was run: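 M. kansasii clinical isolate SWK was grown 3 days at 37 °C with shaking in modified Middlebrook 7H10 broth with 10% OADC and 0.05% Tween 80, then diluted. It was tested in serial 2-fold dilutions in 7H10 broth at pH 5.8, shaken at 37 °C for 7–10 days, with a drug-free control. MIC was the lowest concentration giving no visible turbidity, expressed in mmol/L.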

Row | SMILES | half-life [1] [min] | logP [2] | Log 1/MMIC (Mycobacterium avium [3]) | Log 1/MMIC [4] | Log 1/MMIC [5] | Log 1/MMIC [6] | Log 1/MMIC (Mycobacterium avium [7]) | Log 1/MMIC (Mycobacterium kansasii)
1 | CCCCCCCC(C)(CCCCC)OC(=O)c1cnc(Cl)cn1 (stereo not given) | 3170 | 6.96 | 0.744 | 2.249 | 1.948 | 1.647 | 0.744 | –
2 | CCCCCCCC(C)OC(=O)c1cnc(Cl)cn1 (stereo not given) | 30 | 4.14 | 0.949 | 2.455 | 2.756 | 2.153 | 0.949 | 3.977
3 | CCCCOC(=O)c1cnc(Cl)cn1 | 5.5 | 2.21 | 0.526 | 2.934 | 3.633 | 2.633 | 0.225 | 2.33
4 | CCCCCCCCC(C)(CCCC)OC(=O)c1cnc(Cl)cn1 (stereo not given) | 1140 | 7.05 | 0.744 | – | – | 1.647 | 0.744 | 1.346
5 | CCCCCCCCCCOC(=O)c1cnccn1 | 0.8 | 4.58 | 0.917 | 2.723 | 3.024 | 3.024 | 1.519 | 3.723
6 | CCCCCCCCCCOC(=O)c1cnc(F)cn1 | 4 | 5.08 | 0.946 | 2.15 | 1.849 | 1.849 | 0.946 | 2.451
7 | CCCCCCCCCOC(=O)c1cnc(C)cn1 | 1 | 4.46 | 0.616 | 2.422 | 2.422 | – | 0.917 | 2.121
8 | CC(C)COC(=O)c1cnc(Cl)cn1 | 11.8 | 1.97 | 0.526 | 2.031 | 2.934 | 2.031 | 0.526 | 2.33
9 | CCCCCCCCC(C)(C)OC(=O)c1cnc(Cl)cn1 | 957 | 5.51 | 0.388 | 1.592 | 2.796 | 1.592 | 0.388 | 2.194
10 | CCCCCCC(C)(C)OC(=O)c1cnc(Cl)cn1 | 510 | 4.39 | 0.648 | 3.057 | 1.852 | 3.057 | 0.648 | 2.455
11 | CCCCCCC(C)(CCCCCC)OC(=O)c1cnc(Cl)cn1 | 1080 | 7.08 | 0.744 | 3.152 | 2.851 | 2.851 | 1.346 | 2.249
12 | CCCCCC(C)OC(=O)c1cnc(Cl)cn1 (stereo not given) | 16.2 | 3 | 0.904 | 3.631 | 2.711 | 3.631 | 0.904 | 3.313
13 | CCCCCCCCCC(C)(C)OC(=O)c1cnc(Cl)cn1 | 902 | 6.01 | 0.106 | 1.611 | 2.514 | 1.31 | 0.106 | 2.815
14 | CCCCCC(C)(CCCCC)OC(=O)c1cnc(Cl)cn1 | 360 | 5.82 | 0.708 | – | – | 1.31 | 0.708 | 1.611
15 | CCCCCCC(C)(CCCC)OC(=O)c1cnc(Cl)cn1 (stereo not given) | 648 | 5.93 | 0.106 | – | 1.611 | 1.31 | 0.106 | 1.912
16 | CCCCCCCCC(CC)OC(=O)c1cnc(Cl)cn1 (stereo not given) | 9 | 5.99 | 0.087 | 3.097 | 2.495 | 2.495 | 0.087 | 3.398
17 | CCCCCC(C)(CCCC)OC(=O)c1cnc(Cl)cn1 (stereo not given) | 390 | 5.3 | 0.087 | 1.893 | 1.592 | – | 0.087 | 1.291
18 | CCCCCCCCCCCOC(=O)c1cnc(Cl)cn1 | 6 | 5.98 | 1.291 | 3.097 | 2.796 | 2.796 | 1.592 | 3.717

Row | SMILES | half-life [1] [min] | logP [2] | Log 1/MMIC (Mycobacterium avium [3]) | Log 1/MMIC [4] | Log 1/MMIC [5] | Log 1/MMIC [6] | Log 1/MMIC (Mycobacterium avium [7]) | Log 1/MMIC (Mycobacterium kansasii)
19 | CCCCCCCCCCOC(=O)c1cnc(Cl)cn1 | 1.9 | 5.48 | 0.97 | – | 3.077 | – | 1.271 | 2.776
20 | CCCCCCC(C)(CCCCC)OC(=O)c1cnc(Cl)cn1 (stereo not given) | 1410 | 6.45 | 0.726 | 2.232 | – | 1.329 | 0.726 | 1.63
21 | CCCCCC(CC)OC(=O)c1cnc(Cl)cn1 (stereo not given) | 7 | 4.24 | 0.626 | 2.734 | 3.035 | 3.035 | 0.927 | 3.955
22 | CCCCCCC(CCCCCC)OC(=O)c1cnc(Cl)cn1 | 60 | 7.04 | 1.329 | 3.135 | – | – | 0.726 | 2.834
23 | CCCCCCCC(C)(CCCC)OC(=O)c1cnc(Cl)cn1 (stereo not given) | 600 | 6.44 | 0.124 | 1.63 | 1.931 | – | 0.124 | 1.329
24 | CCCCCCCCOC(=O)c1cnc(Cl)cn1 | 1.3 | 4.48 | 1.228 | 3.654 | – | – | 1.228 | 3.955
25 | CCCCCOC(=O)c1cnc(Cl)cn1 | 3.2 | 2.73 | 0.854 | 3.581 | 2.961 | 3.262 | 0.854 | 3.882
26 | CCOC(=O)c1cnc(Cl)cn1 | 110 | 1.19 | 0.164 | 2.271 | – | 1.067 | 0.164 | 1.97
27 | CCCCCCC(C)OC(=O)c1cnc(Cl)cn1 (stereo not given) | 28.2 | 3.63 | 0.927 | – | – | – | 0.927 | 3.035
28 | CCCCCCCCCCCC(C)OC(=O)c1cnc(Cl)cn1 (stereo not given) | 50 | 6.25 | 0.124 | 2.232 | 2.834 | 2.834 | 1.027 | 3.754
29 | CCCCCCCCCC(C)OC(=O)c1cnc(Cl)cn1 (stereo not given) | 29.6 | 5.25 | 1.291 | 3.087 | 3.398 | 2.495 | 1.291 | 3.097
30 | O=C(OCc1ccccc1)c1cnc(Cl)cn1 | 5 | 2.39 | 1.493 | – | 2.697 | – | 1.794 | 2.396
31 | CC(C)(C)OC(=O)c1cnc(Cl)cn1 | 1200 | 1.7 | 0.225 | 1.73 | 2.031 | 1.73 | 2.33 | 2.633
32 | CCCOC(=O)c1cnc(Cl)cn1 | 18.7 | 1.67 | 1.098 | 3.524 | 3.825 | – | 1.098 | 2.904
33 | CCCCCCCOC(=O)c1cnc(Cl)cn1 | 3.2 | 3.87 | 1.506 | 3.631 | – | – | 1.205 | 3.932
34 | CCC(C)(CC)OC(=O)c1cnc(Cl)cn1 | 1020 | 2.74 | -0.023 | 1.482 | 1.482 | 1.783 | -0.023 | 2.084
35 | CCCCCCOC(=O)c1cnc(Cl)cn1 | 2.2 | 3.36 | 0.88 | 3.288 | 3.288 | 2.686 | 1.181 | 4.21
